An excerpt weighted towards active compounds, which were near 2% of everything screened.
DNA FID counter – fluorescent intercalator displacement, NS3 helicase counter-screen. DNA fluorescent intercalator displacement, fluorescence. inhibition, % at 7.9 µM. 290,000 tested, 0.17% active; in the data active = inhibition above about 37%;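 note: 0% = vehicle and 100% = reference compound; higher means more ethidium bromide displaced from hairpin DNA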
MLLE-PAM2 inh – inhibitors of microRNA-mediated deadenylation, human PABP1 MLLE binding; P11940; GST-MLLE / FITC-PAM2 fluorescence polarization; inhibition, % at 20 µM; 360,000 tested, 0.36% active; in the data active = inhibition above about 35%, passing the limit was not always enough;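 note: plate controls were DMSO wells with GST-MLLE for no effect and wells lacking GST-MLLE protein for full effect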
Target sequence (P11940 whole entry, looked up): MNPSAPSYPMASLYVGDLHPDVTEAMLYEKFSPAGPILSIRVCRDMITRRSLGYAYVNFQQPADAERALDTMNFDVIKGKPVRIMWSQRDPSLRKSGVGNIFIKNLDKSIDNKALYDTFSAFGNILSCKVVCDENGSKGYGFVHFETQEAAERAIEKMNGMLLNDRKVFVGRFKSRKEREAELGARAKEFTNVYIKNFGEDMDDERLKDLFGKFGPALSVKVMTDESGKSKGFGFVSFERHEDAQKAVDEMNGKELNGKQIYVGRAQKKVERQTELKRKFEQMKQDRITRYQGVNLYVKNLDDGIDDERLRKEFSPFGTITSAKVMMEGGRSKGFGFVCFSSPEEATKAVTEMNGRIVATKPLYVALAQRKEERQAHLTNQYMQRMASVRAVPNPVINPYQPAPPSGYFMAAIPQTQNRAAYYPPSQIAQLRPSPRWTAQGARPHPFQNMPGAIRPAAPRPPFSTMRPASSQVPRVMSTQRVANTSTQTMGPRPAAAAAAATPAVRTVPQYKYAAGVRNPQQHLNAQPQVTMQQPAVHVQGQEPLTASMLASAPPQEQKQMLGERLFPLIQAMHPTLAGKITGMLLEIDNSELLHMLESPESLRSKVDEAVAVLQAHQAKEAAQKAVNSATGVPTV
eIF4H inh – inhibitors of RNA binding by human eIF4H | Q15056 | eIF4H fluorescence polarization binding assay | inhibition, % at 35 µM | 290,000 tested, 0.94% active | AID 2012;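 note: calls also rest on retests at 20 µM and on dose response follow-up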
NS3 helicase inh – inhibitors of Hepatitis C virus NS3 helicase. inhibition, % at 10.9 µM. 290,000 tested, 0.56% active. NS3 helicase DNA unwinding, Cy5 molecular beacon fluorescence;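 active = inhibition above the mean of all tested compounds plus 3 SD, set per campaign, cut at about 35% in these data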;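 note: 0% = DMSO wells and 100% = thioflavine S control wells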
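Measured by: Cy5 fluorescence, 0 and 60 min reads / Assay system: NS3 helicase fragment of HCV / Control set: low DMSO, high thioflavine S at 110 µM / Times: 1 h reaction at 25 °C, ATP-initiated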
PABP polyA inh – PABP-poly(A) binding inhibition | AID 2014 | P11940 | inhibition, % at 35 µM | PABP-poly(A) RNA binding, fluorescence polarization | 290,000 tested, 1% active;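 note: calls also rest on retests at 20 µM and on dose response follow-up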
HCV core dimer – HCV core protein dimerization inhibition. AID 1899. inhibition, % at 5 µM. 300,000 tested, 0.33% active. TR-FRET GST/Flag-core106 dimerization, 1536-well;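 active = inhibition above the mean of all tested compounds plus 3 SD, set per screening campaign, cut at about 45% in these data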
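System – GST-tagged and Flag-tagged HCV core protein residues 1-106 · Repeats – one well for each compound · Technique – TR-FRET 671 and 617 nm emission · Doses – one concentration, 5 µM, in 0.5% DMSO · Times – 4 h, 22.5 °C incubation · Also added – Eu donor and XL665 acceptor anti-tag antibodies · Measure – percent inhibition of core106 dimerization signal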
* hit, by the source's call; ? = inconclusive; nt = no result shown; + = active, no number. Unless noted, the rule behind the calls is not given here.

SMILES	DNA FID counter	MLLE-PAM2 inh	eIF4H inh	NS3 helicase inh	PABP polyA inh	HCV core dimer
C1=CC2c3ccccc3NC(c3ccncc3)C2C1 (centres undefined)	-11.2	11.8	4.1	12.7	9.9	7.4
Cc1c(C(N)=O)sc2ncn(CC(=O)N(C)C3CCCCC3)c(=O)c12	-6.9	-11.3	2.0	4.4	11.7	6.0
Cn1c(=O)oc2cc(S(=O)(=O)N3CCOCC3)ccc21	-0.7	-5.2	-9.7	2.3	-6.3	-5.7
CCCS(=O)(=O)NC(=O)C1(C)CCCN(C(=O)c2ccccc2F)C1 (centres undefined)	nt	-4.3	nt	nt	nt	nt
O=C(N/N=C/c1ccc(F)cc1)c1cc(-c2ccco2)nc2ccccc12	-12.5	-17.8	89.8*	38.8*	50.8*	68.7*
Cc1cc(C)c(C)c(S(=O)(=O)NCc2ccncc2)c1C	-10.9	-5.4	2.9	-15.9	10.1	-0.7
COCCNC(=O)[C@@H]1CSC2c3ccc(OC)c(OC)c3C(=O)N21 (some centres undefined)	-3.6	23.9	-1.9	-3.0	-0.2	-9.8
CCOC(=O)C1(C)CCCN1C(=O)c1sccc1C (centres undefined)	nt	-1.1	nt	nt	nt	nt
CCn1c2ccccc2c2cc(CNCCCN3CCOCC3)ccc21	46.9*	7.5	-4.4	-53.1	12.9	-10.5
CCOc1ccc2c(c1)c1nnc(SCC(=O)NC3CC3)nc1n2C	-26.1	12.2	-5.0	1.9	-0.4	1.0
O=C(COc1ccc(F)c(Cl)c1)c1ccc[nH]1	2.3	-4.3	15.7	14.0	14.8	11.2
C#C[C@]1(O)CC[C@H]2[C@@H]3[C@H](C)CC4=C(CCC(=O)C4)[C@H]3CC[C@@]21C	nt	nt	nt	nt	nt	2.3
NC(=O)c1c(NC(=O)CN2C(=O)NC(Cc3ccccc3)C2=O)sc2c1CCC2 (centres undefined)	-10.2	-17.5	23.0	22.1	18.6	10.9
O=C1S/C(=C\c2ccc(O)c([N+](=O)[O-])c2)C(=O)N1c1ccccc1Cl	-10.1	12.4	0.6	27.1	19.2	4.9
O=S(=O)(NC(=S)NC1CCCCC1)c1cccs1	-2.0	52.3*	2.5	-1.3	-5.3	-5.1
CN1CCN(C(=O)C[C@H]2C[C@H]3c4cc(NC(=O)NC5CCCCC5)ccc4O[C@H]3[C@@H](CO)O2)CC1	nt	17.8	nt	nt	nt	nt
CCOC(=O)COn1c(=O)c(-c2cc3ccccc3o2)[n+]([O-])c2ccccc21	8.9	20.2	63.7	-3.7	42.4*	-7.7
Cc1ccc(NC(=O)c2ccccc2)cc1	-1.2	-7.9	-1.7	5.3	8.7	1.5
O=C(/C=C(\O)c1ccc(Cl)cc1)C(=O)NNC(=O)C(O)(c1ccccc1)c1ccccc1	-23.6	-24.3	16.7	54.4*	7.0	15.2
CSc1cccc(NC(=O)/C=C/c2ccco2)c1	-13.1	-3.1	56.8*	31.7	+	18.3
COc1ccc(N(CC(=O)N/N=C/c2ccc(-c3ccc([N+](=O)[O-])cc3)o2)S(=O)(=O)c2ccc(C)cc2)cc1	-0.8	-38.5	45.9	-2.0	24.1	52.4*
Nc1c(C(=O)c2ccc(Cl)cc2)oc2ccccc12	-2.2	13.2	+	-0.1	61.7*	-2.7
O=C(Nc1ccc(S(=O)(=O)Nc2nccs2)cc1)c1ccc(N2C(=O)c3ccccc3C2=O)cc1	2.8	-106.4	?	29.3	?	53.7*
CCN1C(=O)/C(=C2\SC(=S)N(NC(=O)c3ccccc3O)C2=O)c2ccccc21	0.1	38.7*	-15.2	18.7	20.6	0.2
CN(C)c1ccc(/C=C/c2nc3ccccc3c(=O)n2-c2ccc(C(=O)O)cc2)cc1	-8.0	126.3	?	-15.9	?	16.5
SMILES	DNA FID counter	MLLE-PAM2 inh	eIF4H inh	NS3 helicase inh	PABP polyA inh	HCV core dimer
c1cncc(-c2nc3ccccc3o2)c1	3.1	5.8	51.6	5.3	18.6*	0.9
Cn1cc(/C=N\O)nc2c(=O)n(-c3ccccc3)c(=O)nc1-2	-0.3	37.5*	98.8	6.8	63.1	1.1
O=S(=O)(Nc1ncnc2sc3c(c12)CCC3)c1ccc(Cl)s1	-29.2	-0.7	-2.5	22.9	19.2	46.6*
CC(C)=CCC/C(C)=C/CNC(=O)C[C@H]1C[C@H](C(=O)N2CCCCC2)[C@@]2(CCc3ccccc3)c3[nH]c4cc(CCC(=O)N(C)C)ccc4c3CCN2C1=O	nt	0.1	nt	nt	nt	nt
CC1=CC(C)C(=O)N(C)C(C)=C1 (centres undefined)	nt	1.3	nt	nt	nt	nt
Cc1ccc(/C=C/C(=O)N2CCc3ccccc32)o1	-11.1	17.7	67.8	28.5	-2.0	62.8*
COc1ccccc1NC(=O)CN1CC(=O)Nc2ccccc21	-0.1	-11.6	-9.1	-5.0	82.0*	2.3
CCN1C(=O)CC(Sc2ccccc2C(=O)O)C1=O (centres undefined)	0.3	20.2	-4.8	1.6	11.6	-0.6
O=C(Nc1nccs1)c1cc(-c2ccco2)nc2ccccc12	-8.2	-4.4	58.0	17.7	+	84.2*
Cc1cc2cc(CNC(=O)Cc3cccs3)ccc2n1C	nt	38.8*	40.3	nt	31.7	-12.4
CCN(CC(=O)NCc1cccs1)S(=O)(=O)c1cccc(Br)c1	nt	14.2	nt	nt	nt	nt
CCCCn1c2ccc(F)cc2c2nnc(SCCN3CCOCC3)nc21	-31.7	45.1*	-7.3	19.7	8.3	nt
CCOC(=O)c1sc(NC(=S)NC(=O)c2ccco2)nc1C	-3.0	41.3*	4.2	13.4	-5.8	1.0
Cc1ccc(/C=C/C(=O)NCc2ccco2)o1	-8.6	nt	?	6.8	+	5.0
O=c1/c(=C/c2ccco2)sc2nc(-c3ccccc3Br)nn12	-6.1	5.4	44.9*	20.0	53.8*	9.6
COc1ccc2sc(C)[n+](C)c2c1	-24.1	-61.1	-7.0	-4.3	-8.7	-5.2
O=C(Nc1nnc([C@@H]2O[C@H](CO)[C@@H](O)[C@H]2O)s1)Nc1ccccc1C(F)(F)F	nt	-17.3	nt	nt	nt	nt
C[C@@H]1CN([C@H](C)CO)C(=O)CCCn2nncc2CO[C@H]1CN(C)Cc1ccc2c(c1)OCCO2	nt	3.9	nt	nt	nt	nt
O=C(CSc1ccc([N+](=O)[O-])cn1)Nc1cc(C(F)(F)F)ccc1N1CCOCC1	-14.4	53.5	-14.6	0.3	4.8	-8.6
CN1C/C(=C/c2ccncc2)C(=O)/C(=C/c2ccncc2)C1	-11.3	2.6	-0.5	0.8	1.2	-55.2
CC[C@H](C)/C=C(C)/C=C/C(=O)Cc1cc(O)c(C)c(O)c1C=O	nt	-42.9	?	nt	?	67.0*
COC(=O)[C@@H](NC(=O)Nc1ccc(S(N)(=O)=O)cc1)C(C)C	7.3	8.0	1.9	0.7	-1.5	-5.8
CC(C)c1nc2sc3c(SCC(=O)NCc4ccco4)ncnc3c2c2c1CCC2	-22.2	3.7	14.0*	24.4	51.9	26.9

Screens from PubChem.
